This note sets out measurements from PubChem BioAssay AID1899 (The Scripps Research Institute Molecular Screening Center, 2009).

By inhibition is commonly meant the drop in the measured response relative to a control, in per cent.

Hit rate of the full screen: of about 300,000 compounds, about 1,000 (0.33%) were called active. This is one part of a sample in which actives are shown more often than they occur. A number with no mark means an inactive call.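 How the source made its calls: active means inhibition above the mean of all tested compounds plus 3 SD, set per screening campaign (cut at about 45% in these data); inactive means the rest.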

The assay concerns HCV core protein (residues 1-106) dimerization. The assay is described as follows: inhibitors of HCV core protein dimerization, primary screen, biochemical, TR-FRET, high-throughput (AID 1899). The note with it: TR-FRET GST/Flag-core106 dimerization, 1536-well; at 5 µM; stronger effect = higher value. In outline: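 Assay system: GST-tagged and Flag-tagged HCV core protein residues 1-106 / Times: compound-protein-antibody incubation 4 h at 22.5 °C / Signal: time-resolved FRET, ex 340 nm, em 617 and 671 nm / Evaluation: % inhibition based on acceptor/donor emission ratio / Benchmarks: wells lacking GST-core106 and wells with excess unlabelled core106 / Repeats: singlicate, one well per compound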
`Cc1ccc(S(=O)(=O)c2c[nH]c3ccc(Cl)cc3c2=O)cc1`: the inhibition was 0.6%. Next, `O=C(Cc1ccc(S(=O)(=O)N2CCOCC2)s1)NCCC(c1ccccc1)c1ccccc1`: 44.1%; `O=C(Nc1ccc(S(=O)(=O)Nc2nccs2)cc1)c1cc(=O)[nH]c2ccccc12`: 2.23%; `CCCCCCCCCCCCCCCC(=O)OC/C=C(C)/C=C/C=C(C)/C=C/C1=C(C)CCCC1(C)C`: 2.75%. With `CCOc1ccc(/C=C(/NC(=O)c2ccccc2)C(=O)NCCC(=O)O)cc1` the figure was 2.36%; with `CN1/C(=c2/s/c(=C3/C(=O)N(c4ccccc4)NC3=Nc3ccccc3)n(C)c2=O)C(C)(C)c2ccccc21`, 21.6%. For the compound `Cc1ccccc1NC(=O)CN1C(=O)N/C(=C\c2cccn2-c2cccc(C(=O)O)c2)C1=O`, the inhibition was -4.12%. Turning to `C[C@@H]1CC[C@@]2(OC1)O[C@H]1C[C@H]3[C@@H]4CC=C5C[C@@H](O)[C@H](O)C[C@]5(C)C4CC[C@]3(C)[C@H]1[C@@H]2C` (some centres not stated), the inhibition is -14.2%. For the compound `C=CCOc1ccc(Cl)cc1CNCCCN1CCOCC1`, the inhibition was 12.2%.

As for `Cc1ccc(C)c(OCCC(=O)Nc2cccc(S(=O)(=O)N3CCCC3)c2)c1`, the inhibition was -2.89%.

As for `O=C(Cc1coc2ccc3ccccc3c12)NCc1cccs1`, the inhibition was 10.5%.

`C/C(=N\NC(=O)c1ccc(CSc2nc(C)cc(C)n2)cc1)C1CCCCC1`: the inhibition was 7.33%. Next, `COCCN1C=C2C(=O)C(C)(OC(=O)C3CCCC3)C(=O)C=C2C=C1c1ccsc1` (configuration not stated): -6.55%; `CC1(OC(=O)C2CCCC2)C(=O)C=C2C=C(c3ccc(C#N)cc3)OC=C2C1=O` (configuration not stated): 53.6% (active); `Cc1ccc(/C=N/NC(=O)COc2ccccc2-c2ccccc2)cc1`: -1.07%. With `O=C(O)CSc1nccn1-c1cccc(Cl)c1` the figure was -3.31%; with `COc1ccc(/C=C/C2=CC(C)(C)NC(=S)N2)c(OC)c1`, 3.61%. With `CCOC(=O)C1=C(C)NC(C)=C(C(=O)OCC)C1C1=COCCO1` the figure was -7.86%; with `Cc1cc(NC(=O)CCC(=O)N(CC(=O)NC2CCCC2)c2ccc(F)cc2)no1`, 0.03%; with `C=CCn1c(C)cc(C2=NNC(=NCC)SC2)c1C`, -4.1%. Consider `CN(NC(=O)C1CC(=O)N(c2ccccc2)C1)C1=NS(=O)(=O)c2ccccc21` (configuration not stated), for which the inhibition was 1.86%. Next, `COc1ccc2c(CC(=O)OCC(=O)NC(N)=O)coc2c1`: -9.08%; `COc1ccc(OCC(=O)Nc2nnc(-c3ccco3)s2)cc1`: 54.1% (active). With `O=C(O)Cc1sc(-c2ccccc2)nc1-c1cccs1` the figure was 5.73%; with `O=C(CCc1ccccc1)Nc1ccc(NC(=O)C2CC2)nc1`, 3.25%; with `O=C(Nc1ccncc1)c1cc(-c2ccccn2)nc2ccc(Br)cc12`, -6.91%. With `CC(C)(C)n1nnnc1C(c1ccccc1F)N1CCN(C(=O)c2ccco2)CC1` (configuration not stated) the figure was -2.83%; with `Cc1ccc(C(=O)c2coc3ccc(O)c(CN(C)C)c23)cc1`, -5.01%.

For `Cc1nnc(SC(C(=O)Nc2cc(Cl)cc(Cl)c2)c2ccccc2)[nH]c1=O` (configuration not stated), the inhibition is 4.94%.

On to `Fc1ccc2c(c1)C(c1cccnc1)=NNC(c1cccs1)=N2`, for which the inhibition was -0.24%.

As for `CCOC(=O)Cn1c(=O)oc2cc(S(=O)(=O)N(C)Cc3ccco3)ccc21`, the inhibition was -1.55%. With `COc1ccc(NC(=O)c2ccccc2CC[N+](=O)[O-])cc1` the figure was 1.6%; with `CNC(=O)COC(=O)c1cc(-c2ccc(OC)cc2)nc2ccccc12`, 0.09%. With `Cc1nn2c(c1-c1ccccc1)N=C(c1ccco1)CC2c1ccccc1` (configuration not stated) the figure was 54.2% (active); with `Cc1ccc(OCC(=O)Nc2nnc(-c3ccco3)s2)cc1`, 2.47%. Next, `O=C(Nc1ccccc1C(=O)O)c1ccc(N2C(=O)C3CC=CCC3C2=O)cc1` (configuration not stated): -0.72%; `Cc1cccc(NC(=O)CN2CCCN(S(=O)(=O)c3ccc(Br)s3)CC2)c1`: 3.89%; `C=CCOC(=O)C1=C(C)OC(N)=C(C#N)C1c1ccc(F)cc1` (configuration not stated): -4.37%. For `O=C(N/N=C/c1ccc(O)cc1)/C(=C/c1ccc([N+](=O)[O-])cc1)NC(=O)c1ccccc1`, the inhibition is 10.4%. With `Cc1ccc(-n2ncc3c2CC(C)(C)CC3NC(=O)CCc2cnn(C)c2)cc1` (configuration not stated) the figure was -3.34%; with `COc1ccc2nc(SCc3ccccc3)nc(C)c2c1`, -8.86%; with `N#Cc1ccccc1CN1C(=O)S/C(=C/c2cccn2-c2cccc(C(=O)O)c2)C1=O`, 74.2% (active).

`CCc1ccc(NC(=O)Cn2ncn3c(cc4ccccc43)c2=O)cc1`: the inhibition was 13%. With `Cc1ccc(S(=O)(=O)N2CCC(C(=O)NCC3CCCO3)CC2)cc1` (configuration not stated) the figure was 4.25%; with `COc1ccc(NC(=O)c2cc(-c3cc(OC)c(OC)c(OC)c3)nc3ccccc23)c(OC)c1`, -2.9%. Turning to `N#CC1=C(N)Oc2c(ccc3cccnc23)C1c1ccncc1` (configuration not stated), the inhibition is 3.58%. Take `c1ccc(CSc2nnc(-c3ccco3)c(-c3ccco3)n2)cc1`: the inhibition is 63.8% (active). Next, `Cc1ccc(C(=O)O)cc1-c1ccc(/C=C2\SC(=O)N(CC(=O)Nc3ccc4c(c3)OCO4)C2=O)o1`: 4.8%. With `NC(=O)CCN1CCN(S(=O)(=O)/C=C/c2ccccc2)CC1` the figure was 0.92%; with `COc1ccc2c(c1)C(c1cccs1)=NNC(c1cccnc1)=N2`, 48.7% (active). With `Cc1cc(C)n(CCNC(=O)CC2C(=O)NCCN2Cc2ccc(C)o2)n1` (configuration not stated) the figure was 2.72%.

For the compound `CC(C)c1ccc(N2CC(C(=O)Nc3nccs3)CC2=O)cc1` (configuration not stated), the inhibition was 3.92%.

In the case of `CCOC(=O)C1(CC2CCCCO2)CCN(Cc2nc(-c3cccs3)oc2C)CC1` (configuration not stated), the inhibition was -1.21%.

As for `COc1cc2c(C(=O)O)c(C)n(C)c2c2ccccc12`, the inhibition is -16.5%. Regarding `CN(C)/C(CN1CCCCC1)=C1\N=C(c2ccccc2)OC1=O`, the inhibition was -2.51%. Regarding `Cc1ccc(/C=C(\C#N)C(=O)Nc2cccc3ncccc23)o1`, the inhibition was 64.5% (active). Consider `CCOc1ccc2c(c1)C(c1ccc(C)cc1)=NNC(c1ccc(C)cc1)=N2`, for which the inhibition was 6.95%. With `Cc1ccc(S(=O)(=O)N/N=C\c2cc3c(cc2[N+](=O)[O-])OCO3)cc1` the figure was 2.28%; with `O=C(CN1CCN(S(=O)(=O)/C=C/c2ccccc2)CC1)NC(=O)NCc1ccco1`, 47.9% (active); with `COc1ccc(/C=N/N=C/c2c[nH]c(=O)c(C#N)c2Nc2ccccc2)cc1`, 9.36%. As for `COc1ccc(/C=N/NS(=O)(=O)c2ccc(NC(C)=O)cc2)cc1`, the inhibition is -3.63%. With `Cc1noc(/C=C/c2ccco2)c1S(=O)(=O)N1CCC(C(=O)Nc2ccc(Cl)cn2)CC1` the figure was 9.46%. Next, `CN1C(=O)/C(=C/c2ccco2)SC1=Nc1cccc(C(=O)O)c1`: 1.21%; `CCN(CC(=O)Nc1ccccc1OC)C(=O)Cn1cnc2ccccc2c1=O`: 0.63%; `CNC(=O)C1CCN(S(=O)(=O)c2c(C)noc2/C=C/c2cccc(C)c2)CC1`: -2.65%. Next, `Cc1cc(C(=O)N/N=C/c2ccc(O)c([N+](=O)[O-])c2)c(C)n1-c1ccc(F)cc1`: 70.4% (active). Consider `Cn1nnnc1SCC(=O)N1CCN(C(c2ccccc2)c2ccccc2)CC1`, for which the inhibition is 2.43%. On to `CCOC(=O)/C=c1\s/c(=C\c2ccc(C#N)cc2)c(=O)n1CC(=O)Nc1cccc(C)c1C`, for which the inhibition was 11.6%. Next, `C=CCC1(C#N)C(=S)NC(C)=C(C(=O)OCC)C1c1ccccc1` (configuration not stated): -0.47%; `COCCNC(=O)Nc1ccc2nc(-c3ccco3)c(-c3ccco3)nc2c1`: 83.7% (active). On to `Cc1ccc(NC(=O)CN(C)C(=O)COC(=O)C(C)(C)Oc2ccc(Cl)cc2)cc1`, for which the inhibition is 2.08%. Next, `COc1cc(-c2cc(C(=O)OCC(=O)Nc3ccc4c(c3)OCO4)c3ccccc3n2)cc(OC)c1OC`: 46.1% (active); `CCCC(=O)Nc1ccc2c(c1)nc(CCNC(=O)c1ccco1)n2C`: -7.25%; `O=c1cc(O)nc(SCc2ccccc2Cl)[nH]1`: -5.09%. Take `CC(C(=O)N=Nc1c(O)n(C)c2ccc(Br)cc12)n1cnc2ccccc2c1=O` (configuration not stated): the inhibition was 11.6%. Turning to `CC1=C(/C=C/C(C)=C/C=C/C(C)=C/C=C/C=C(C)/C=C/C=C(C)/C=C/C2=C(C)CCCC2(C)C)C(C)(C)CCC1`, the inhibition was 69.5% (active). Regarding `Fc1cccc(Cl)c1CSc1ccc(-c2ccco2)nn1`, the inhibition was 19.9%.

With `COc1ccc(S(=O)(=O)N/N=C\c2ccc(OC)c(COc3ccc(C)cc3[N+](=O)[O-])c2)cc1`, the inhibition is 56% (active). Take `CN(C(=O)COc1nnc(-c2cccs2)c(-c2cccs2)n1)c1ccccc1`: the inhibition is 49% (active). `Cc1ccc(NC(=S)NC(=O)/C=C/c2ccc(Cl)cc2)cc1`: the inhibition is -5.71%. With `CN(CC(=O)Nc1cccc2c1CCCC2)S(=O)(=O)c1ccc(Cl)cc1` the figure was 1.71%; with `Cc1nn(C(=O)c2ccoc2C)c(N)c1-c1ccccc1`, -11.9%; with `Cn1cccc1C(=O)NC(=O)COC(=O)Cc1coc2ccc3ccccc3c12`, 60.3% (active).

Take `Cc1ccc2nc(-c3ccncc3)cc(C(=O)Nc3ccncc3)c2c1`: the inhibition is 8.74%. In the case of `CCCCC1=CC2=CC(=O)C(C)(OC(=O)CC)C(=O)C2=CN1CCCOC(C)C` (configuration not stated), the inhibition is 2.27%.

Regarding `CCOc1ccc(C(=O)NC(=S)Nc2ccc(N3CCOCC3)c(Cl)c2)cc1[N+](=O)[O-]`, the inhibition was 15.3%. With `CCOc1ccc(NC(=S)NC(=O)/C=C/c2ccc(OC)cc2)c([N+](=O)[O-])c1` the figure was 47.8% (active); with `CC(C(=O)O)n1cnc2sc3c(c2c1=O)CCCC3` (configuration not stated), 0.01%; with `CCOC(=O)C(=CNNc1ccsc1C(=O)OC)C(=O)OCC`, -1.96%. For the compound `O=C(NCC(c1cccs1)N1CCOCC1)c1cc(-c2ccccn2)nc2ccccc12` (configuration not stated), the inhibition was 0.32%. Next, `O=C(COc1ccc(/C=N/NC(=O)c2ccc(O)cc2)cc1)Nc1ccc([N+](=O)[O-])cc1`: 55.5% (active); `COc1ccc(S(=O)(=O)N2CCOC2CNC(=O)C(=O)NCc2ccc(F)cc2)cc1` (configuration not stated): -0.93%.

For the compound `O=C(Nc1ccccc1C(=O)N1CCCCC1)c1ccco1`, the inhibition was -1.76%.

For `COc1cccc(NC(=O)c2ccccc2N(Cc2ccccc2)S(C)(=O)=O)c1`, the inhibition was 1.86%. Consider `O=c1cc(CN2CCN(S(=O)(=O)/C=C/c3ccccc3)CC2)c2ccc(O)cc2o1`, for which the inhibition is 52.2% (active). With `O=C(NC1CCCCC1)C1CCCN(S(=O)(=O)c2ccc(Br)s2)C1` (configuration not stated) the figure was 3.6%. For the compound `CC(C)(C)OC(=O)NCCCC1=CC2=CC(=O)C(C)(OC(=O)c3ccco3)C(=O)C2=CO1` (configuration not stated), the inhibition was 28.9%.
